This is an account of results in ChEMBL document CHEMBL5236549, “Discovery of 2-Sulfinyl-Diazabicyclooctane Derivatives, Potential Oral β-Lactamase Inhibitors for Infections Caused by Serine β-Lactamase-Producing Enterobacterales” (J Med Chem, 2021).

Data set [1] in a line: Inhibition of bacterial beta-lactamase KPC-2 using nitrocefin as substrate incubated for 20 mins. On the set-up: species or system Bacteria. In short, it runs like this: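 Nitrocefin hydrolysis read by absorbance. Enzyme titrated to give about 0.2 absorbance change over the no-enzyme control. Enzyme added to nitrocefin (final 50 μg/mL) plus inhibitor, no preincubation, read after 20 min at 35 °C. IC50 is 50% reduction of hydrolysis. N = 1.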

Data set [2] relates to Klebsiella pneumoniae. In words: Antibacterial activity against Klebsiella pneumoniae SR100758 assessed as inhibition of bacterial growth incubated for 16 to 24 hrs by CLSI based two-fold serial dilution method. The class given is functional. To be noted: time 16-24 hrs. The essentials:
(§1)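 CLSI broth microdilution in cation-adjusted Mueller Hinton broth, twofold serial dilutions, about 5 × 10⁴ cfu/well from OD625, 35 °C for 16−20 h. MIC is the lowest concentration with no visible growth.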

Data set [3] in a line: Half life in dog at 5 mg/kg,iv by LC/MS/MS analysis. To be noted: in vivo. The class given is ADME, organism-based, Canis lupus familiaris. The essentials:
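After iv dosing, T1/2 taken as ln 2/kel, with kel from the slope of the log concentration–time profile. Plasma levels measured by LC/MS/MS with an external standard.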

Data set [4] relates to Klebsiella pneumoniae. In words: Antibacterial activity against Klebsiella pneumoniae SR09603 assessed as reduction in bacterial growth by measuring minimum […] concentration incubated for 16 to 20 hrs by CLSI based two-fold serial dilution method. To be noted: time 16-20 hrs.
Data set [5] relates to Klebsiella pneumoniae. In words: Antibacterial activity against Klebsiella pneumoniae SR09635 assessed as inhibition of bacterial growth incubated for 16 to 20 hrs by CLSI based two-fold serial dilution method.
In data set [6] the test system is Klebsiella pneumoniae. In words: Antibacterial activity against Klebsiella pneumoniae SR200263 assessed as inhibition of bacterial growth incubated for 16 to 24 hrs by CLSI based two-fold serial dilution method. The class given is functional. The note with it: time 16-24 hrs. The essentials: as §1
In data set [7] the test system is Escherichia coli. The experiment in a line: Antibacterial activity against Escherichia coli ATCC SR34100 assessed as inhibition of bacterial growth incubated for 16 to 20 hrs by CLSI based two-fold serial dilution method.
The nature of data set [8]: Inhibition of bacterial beta-lactamase CTX-M-15 using nitrocefin as substrate incubated for 20 mins. Details: species or system Bacteria.
For data set [9], the system named is Enterobacter cloacae. The experiment in a line: Antibacterial activity against Enterobacter cloacae SR36276 assessed as inhibition of bacterial growth incubated for 16 to 20 hrs by CLSI based two-fold serial dilution method.
The nature of data set [10]: Stability of the compound in phosphate buffer at pH 7.0 assessed as parent compound remaining at 40 degreeC measured after 16 hrs. The note with it: read-out: Stability. The class given is physicochemical. In short, it runs like this:
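Compound held in pH 7.0 phosphate buffer at 40 °C for 16 h; amount remaining reported as %.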

The test system of data set [11] is Klebsiella pneumoniae. The experiment in a line: Antibacterial activity against Klebsiella pneumoniae SR200487 assessed as inhibition of bacterial growth incubated for 16 to 24 hrs by CLSI based two-fold serial dilution method. It is filed as functional. The note with it: time 16-24 hrs. The essentials: as §1
The test system of data set [12] is Klebsiella pneumoniae. In words: Antibacterial activity against Klebsiella pneumoniae ATCC BAA1705 assessed as reduction in bacterial growth by measuring minimum potentiating concentration incubated for 16 to 20 hrs by CLSI based two-fold serial dilution method. The note with it: time 16-20 hrs.
The subject of data set [13] is Escherichia coli. In words: Antibacterial activity against Escherichia coli ATCC SR09613 assessed as reduction in bacterial growth by measuring minimum […] concentration incubated for 16 to 24 hrs by CLSI based two-fold serial dilution method. It is filed as functional. The note with it: time 16-24 hrs. In short, it runs like this: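 MPC₁ by broth microdilution: twofold serial dilutions of inhibitor in cation-adjusted Mueller Hinton broth containing ceftibuten at 1 μg/mL. Inoculum about 5 × 10⁴ cfu/well final, set from OD625. Incubation at 35 °C for 16−20 h. […] N = 1.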

The subject of data set [14] is Klebsiella pneumoniae. The experiment in a line: Antibacterial activity against Klebsiella pneumoniae SR201325 assessed as reduction in bacterial growth by measuring minimum […] concentration incubated for 16 to 24 hrs by CLSI based two-fold serial dilution method. It is filed as functional. To be noted: time 16-24 hrs. In short, it runs like this:
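Inhibitor twofold serially diluted in cation-adjusted Mueller Hinton broth containing ceftibuten 1 μg/mL. About 5 × 10⁴ cfu/well, 35 °C for 16−20 h. […] N = 1.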

Data set [15] has as its system Enterobacter cloacae. The experiment in a line: Antibacterial activity against Enterobacter cloacae SR100108 assessed as reduction in bacterial growth by measuring minimum […] concentration incubated for 16 to 20 hrs by CLSI based two-fold serial dilution method. To be noted: time 16-20 hrs.

Structures are written as SMILES. A value given as a limit tells only on which side of the number the result lay.

On to `C[S@@+]([O-])[C@@H]1CC[C@@H]2CN1C(=O)N2O[C@H](F)C(=O)[O-].[Na+]`, for which the IC50 in data set [1] stood at 14 nM; in [8], 12 nM. Moreover, the MIC in [2] is above 32 µg/mL; in [5], 32 µg/mL; in data set [6], 32 µg/mL; in data set [7], 32 µg/mL; in data set [9], above 32 µg/mL; in [11] it was above 32 µg/mL. The half-life in [3] is 54 min. For the same compound, the MPC in data set [4] worked out at 0.125 µg/mL; in data set [12] it was 0.063 µg/mL; in data set [13], 0.125 µg/mL; in data set [14] it was 2 µg/mL; in data set [15], 1 µg/mL. The remaining at 16 h in [10] was found to be 95%.

What is called IC50 is the concentration that inhibits the measured activity by half. A higher IC50 goes with weaker potency. In general, MIC refers to the least concentration at which growth counts as inhibited. For orientation: half-life means the time needed for the level to fall by half in the phase considered.
